Data set [1] deals with L1210. Kind of data set: Antitumor activity against mouse L1210 cells intraperitoneally xenografted in ip dosed C3H/DBA2 F1 hybrid mouse assessed as increase in host lifespan administered daily for 5 days starting 24 hrs post-tumor implantation. The data set is classed as functional. The method, boiled down:
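10⁵ L1210 cells implanted ip into 18.5-22.5-g C3H/DBA2 F1 mice. Daily ip treatment for 5 days from 24 h after implant, as water-soluble salts (methanesulfonate or hydrochloride) or as homogenized suspensions in aqueous methylcellulose. Groups of six mice. Read-out is increase in life span (T/C% − 100) at the optimum dose (maximal life-span increase, mg/kg/day); 50-day survivors counted.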

The test system of the next data set is Blood. Description: Stability in mouse blood assessed as 4'-(9-acridinylamino)methanesulfonanilide release at 37 degC. Format: ADME, tissue-based.
The nature of data set [2]: Lipophilic-hydrophilic balance, Rm of the compound by reversed-phase partition chromatography. Format: physicochemical.
A short description of data set [3]: Half life of the compound in 0.1 M mercaptoethanol buffer at pH 7.4 at 37 degC by thiolytic assay. The data set is classed as physicochemical.
For the next data set, the system named is Mus musculus. Kind of data set: Toxicity in ip dosed mouse assessed as optimum dose that providing maximum increase in life span administered qd for 1 to 5 days. The data set is classed as organism-based. Particulars: in vivo. The method, boiled down: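 Mice were C3H/DBA2 F1 hybrids weighing 18.5-22.5 g. L1210 cells (10^5) were implanted ip or sc above the right axilla. Daily ip treatment began 24 h later and continued for 5 days (dq 1-5), given in water or as a homogenized suspension in aqueous methylcellulose. The optimum dose (mg/kg/day) is the one giving maximum life-span increase (T/C% - 100). Groups were six mice; 50-day survivors were counted.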

In data set [4] the test system is L1210. Kind of data set: Antitumor activity against mouse L1210 cells subcutaneously xenografted in ip dosed C3H/DBA2 F1 hybrid mouse assessed as increase in host lifespan administered daily for 5 days starting 24 hrs post-tumor implantation. Format: functional. The gist of the method:
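10⁵ L1210 cells implanted sc above the right axilla into 18.5-22.5-g C3H/DBA2 F1 mice. Daily ip dosing for 5 days from 24 h after implant, as water-soluble salts or as homogenized suspensions in aqueous methylcellulose. Groups of six mice. Increase in life span (T/C% − 100) at the optimum dose (maximal life-span increase, mg/kg/day); 50-day survivors counted.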

As for `CC(=O)N(c1ccc(Nc2c3ccccc3nc3ccccc23)cc1)S(C)(=O)=O.Cl`, the ILS (in general, the gain in survival time of treated over control animals, in per cent) in the data set with L1210 [1] came out at 109%; in the data set on L1210 [4], 68%. Also, in the data set with Blood, the Stability result was “Unstable”. The Rm in data set [2] is on record as -0.14. Moreover, the half-life (in general, the time in which the quantity being followed falls by half) in data set [3] is 6.6 h. In addition, the Activity in the data set on Mus musculus amounted to 160 mg/kg.
With `CCCCCCC(=O)N(c1ccc(Nc2c3ccccc3nc3cc([N+](=O)[O-])ccc23)cc1)S(C)(=O)=O`, the ILS in the data set on L1210 [1] turned out to be 48%; in the data set with L1210 [4], 41%. In addition, in data set [2], the Rm is recorded as 0.5. Moreover, in the data set with Mus musculus, the Activity was found to be 9 mg/kg.
The matching figures for `COc1cc(N(C(C)=O)S(C)(=O)=O)ccc1Nc1c2ccccc2nc2ccccc12.Cl`: 70%, 33%, 0.05 and 6 mg/kg.
On to `CC(=O)Nc1ccc2c(Nc3ccc(NS(C)(=O)=O)cc3)c3ccccc3nc2c1`, for which the ILS was 114% with L1210 [1] and 33% in the data set with L1210 [4]. For the same molecule, the Rm in data set [2] is -0.12. Further, the Activity in the data set with Mus musculus was 13 mg/kg.
The matching figures for `COc1cc(NS(C)(=O)=O)ccc1Nc1c2ccccc2nc2ccccc12` [AMSACRINE]: 114%, 27%, 0.18 and 6.7 mg/kg.
For `CCCCC(=O)N(c1ccc(Nc2c3ccccc3nc3cc(NC(C)=O)ccc23)cc1)S(C)(=O)=O.Cl`, in that order: 89%, 63%, 0.36 and 80 mg/kg.
For `Cc1cccc2c(Nc3ccc(NS(C)(=O)=O)cc3)c3ccc([N+](=O)[O-])cc3nc12`, in that order: 113%, 98%, -0.01 and 100 mg/kg.
For `CCCC(=O)N(c1ccc(Nc2c3ccc([N+](=O)[O-])cc3nc3c(C)cccc23)cc1)S(C)(=O)=O`, the ILS was 71% in the data set on L1210 [1] and 31% in the data set on L1210 [4]. In addition, the Rm in data set [2] worked out at 0.31. Besides, the Activity in the data set on Mus musculus was 50 mg/kg.
For `CCC(=O)N(c1ccc(Nc2c3ccccc3nc3cc(NC(C)=O)ccc23)cc1)S(C)(=O)=O.Cl`, in that order: 135%, 88%, 0 and 40 mg/kg.
Regarding `Br.CCCCCCCC(=O)N(c1ccc(Nc2c3ccccc3nc3cc(NC(C)=O)ccc23)cc1)S(C)(=O)=O`, the ILS with L1210 [1] is 83%; in the data set on L1210 [4] it was 45%. This molecule showed a Rm in data set [2] of 0.69. The Activity in the data set on Mus musculus came to 22 mg/kg.
`CCCCCCCCCCCCCCCCCC(=O)N(c1ccc(Nc2c3ccccc3nc3cc(NC(C)=O)ccc23)cc1)S(C)(=O)=O`: the values for the ILS with L1210 [1] and with L1210 [4] were 68% and 39%, respectively. Further, the Rm in data set [2] is reported as 0.87. Besides, the Activity in the data set on Mus musculus came out at 450 mg/kg.
The matching figures for `CCC(=O)N(c1ccc(Nc2c3ccccc3nc3cc([N+](=O)[O-])ccc23)cc1)S(C)(=O)=O`: 162%, 57%, 0.13 and 50 mg/kg.
For `CCCCCCCCC(=O)N(c1ccc(Nc2c3ccccc3nc3cc([N+](=O)[O-])ccc23)cc1)S(C)(=O)=O`, in that order: 144%, 61%, 0.71 and 75 mg/kg.
